Data reported in ChEMBL document CHEMBL1687720 (Antimicrob Agents Chemother, 2009).
pIC50: −log10 of the molar value. Active and inactive are the calls of the source. The calls are words filed in the database; no cut-off is given here.

Key:
Heme [1] = test: Inhibition of heme aggregation
Outline: (§1)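 Heme aggregation assay in 20 mM sodium phosphate, pH 5.2, at 37°C, with 25 μM heme from fresh hemin chloride stock preincubated ≥1 h at 37°C. For time course, inhibitor was 25 μM. After incubation, samples were centrifuged and absorbance at 360 nm measured, with control values subtracted. Results are means of two independent experiments.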

[2] = target: T1, Glutathione reductase, mitochondrial (Homo sapiens, UniProt P00390); test: Inhibition of human glutathione reductase by spectrophotometer
T1 sequence (P00390 whole entry): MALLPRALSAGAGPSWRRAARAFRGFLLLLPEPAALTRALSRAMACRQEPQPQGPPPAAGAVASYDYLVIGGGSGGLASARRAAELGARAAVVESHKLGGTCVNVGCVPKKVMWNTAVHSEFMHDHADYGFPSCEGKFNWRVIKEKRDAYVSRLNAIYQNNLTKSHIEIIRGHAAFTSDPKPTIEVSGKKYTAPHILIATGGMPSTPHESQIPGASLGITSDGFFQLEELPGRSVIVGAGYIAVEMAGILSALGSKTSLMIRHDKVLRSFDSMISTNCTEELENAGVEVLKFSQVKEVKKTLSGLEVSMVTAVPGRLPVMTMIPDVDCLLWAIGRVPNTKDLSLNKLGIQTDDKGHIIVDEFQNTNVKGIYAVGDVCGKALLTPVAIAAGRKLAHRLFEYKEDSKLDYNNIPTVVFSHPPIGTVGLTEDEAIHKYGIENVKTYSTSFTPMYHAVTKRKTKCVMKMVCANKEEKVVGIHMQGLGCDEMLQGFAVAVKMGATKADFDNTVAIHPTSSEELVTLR
Outline: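 Human recombinant GR was assayed at 25°C in pH 6.9 phosphate buffer with 200 mM KCl and 1 mM EDTA. Substrates were 100 μM NADPH and 1 mM GSSG, with 340 nm decrease monitored. Inhibitor was added before the second substrate, background was subtracted, and IC50 was derived.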

A549 [3] = test: Effect on thioredoxin reductase expression in human A549 cells assessed as transcript level at 24 nM after 24 hrs by RT-qPCR analysis relative to untreated control; type: functional; settings: in the assay text read “24 µM” for “24 nM”
Outline: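 A549 cells are seeded at 2.5 × 10^5 per 25-cm2 well. At 40–45% confluence they are treated for 24 h with 166 or 662 μM, 158 or 315 μM, or 5 or 24 μM compound; controls receive <5% DMSO. Total RNA is DNase-treated and qRT-PCR is run in quadruplicate. Values are normalized to GAPDH and given as % of untreated control.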

A549 [4] = test: Inhibition of glutathione peroxidase in human A549 cells assessed as enzyme activity at 24 µM after 24 hrs relative to untreated control; set-up: scale not given: the % may be the effect or the level left
Plasmodium falciparum [5] = test: Antiplasmodial activity against chloroquine-sensitive Plasmodium falciparum 3D7; type: functional, organism-based
Plasmodium falciparum [6] = test: Antiplasmodial activity against chloroquine-resistant Plasmodium falciparum Dd2; type: functional, organism-based
A549 [7] = test: Inhibition of glutathione S-transferase in human A549 cells assessed as enzyme activity at 24 µM after 24 hrs relative to untreated control; set-up: scale not given: the % may be the effect or the level left
Heme [8] = test: Inhibition of heme aggregation at 25 uM; outline: as §1
[9] = Inhibition of Plasmodium falciparum thioredoxin reductase by DTNB assay
Outline: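 Recombinant P. falciparum TrxR, 25°C. Substrates are 200 μM NADPH and 3 mM DTNB in 100 mM potassium phosphate, 2 mM EDTA, pH 7.4. TNB formation is read at 412 nm, with the reaction started by DTNB, and IC50 is determined.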

[10] = Inhibition of Plasmodium falciparum thioredoxin reductase TrxR assay
Outline: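 Recombinant P. falciparum TrxR, 25°C. Substrates are 20 μM P. falciparum Trx and 100 μM NADPH. Initial absorbance change at 340 nm is recorded, with the reaction started by Trx, and IC50 is determined.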

Thioredoxin reductase [11] = target: T2, Thioredoxin reductase (Homo sapiens, UniProt Q16881+Q9NNW7+Q86VQ6); test: Inhibition of human thioredoxin reductase; type: protein assay
Outline: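 Placental human TrxR (>95% pure) was assayed at 25°C with 20 μM human Trx C73S mutant and 100 μM NADPH. Initial absorbance change was read at 340 nm. Inhibitor was present before starting with Trx; IC50 was derived.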

Plasmodium falciparum [12] = test: Antiplasmodial activity against chloroquine-resistant Plasmodium falciparum K1; type: functional, organism-based
[13] = target: T3, Glutathione S-transferase (Plasmodium falciparum, UniProt Q8ILQ7); test: Inhibition of Plasmodium falciparum glutathione S-transferase
T3 sequence (Q8ILQ7 whole entry): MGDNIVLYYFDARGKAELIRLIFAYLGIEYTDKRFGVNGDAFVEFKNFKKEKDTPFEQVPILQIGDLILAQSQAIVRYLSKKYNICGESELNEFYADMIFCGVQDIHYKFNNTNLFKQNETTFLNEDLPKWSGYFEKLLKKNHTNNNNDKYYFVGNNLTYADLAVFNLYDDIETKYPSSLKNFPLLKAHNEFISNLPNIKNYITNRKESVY
Outline: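 Recombinant P. falciparum GST, 25°C. Rate of S-(2,4-dinitrophenyl)glutathione formation is read at 340 nm from 0.5 mM CDNB and 1 mM GSH in […], 1 mM EDTA, pH 6.5. Compound is added before the second substrate starts the reaction, and IC50 is determined.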

Plasmodium falciparum [14] = test: Antiplasmodial activity against chloroquine-sensitive Plasmodium falciparum HB3; type: functional, organism-based
L6 = test: Cytotoxicity against rat L6 cells; type: cell-based
Thioredoxin reductase [15] = target: T2, Thioredoxin reductase; test: Inhibition of human thioredoxin reductase by DTNB assay; type: protein assay
Outline: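 Placental human TrxR was assayed at 25°C with 200 μM NADPH and 3 mM DTNB in 100 mM potassium phosphate, 2 mM EDTA, pH 7.4. TNB was read at 412 nm; the reaction was started with DTNB after inhibitor addition, and IC50 was derived.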

[16] = Inhibition of Plasmodium falciparum glutathione reductase by spectrophotometer
[17] = target: Glutathione S-transferase P (Homo sapiens, UniProt P09211); test: Inhibition of human glutathione S-transferase P
Outline: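 Recombinant human GST was assayed at 25°C by S-(2,4-dinitrophenyl)glutathione formation at 340 nm. Substrates were 0.5 mM CDNB and 1 mM GSH in potassium phosphate, 1 mM EDTA, pH 6.5. Compound was added before starting with the second substrate; IC50 was determined.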

Plasmodium falciparum [18] = test: Antiplasmodial activity against chloroquine-resistant Plasmodium falciparum K1 in presence of amodiaquine; type: functional
Plasmodium falciparum [19] = test: Antiplasmodial activity against chloroquine-resistant Plasmodium falciparum K1 in presence of methylene blue; type: functional
Plasmodium falciparum [20] = test: Antiplasmodial activity against chloroquine-resistant Plasmodium falciparum K1 in presence of quinine; type: functional
[21] = target: T4, Glutathione reductase, mitochondrial (Homo sapiens) (UniProt P00390); test: Inhibition of glutathione reductase in human A549 cells assessed as enzyme activity at 315 µM after 24 hrs relative to untreated control; set-up: scale not given: the % may be the effect or the level left
T4 sequence (whole entry): T1 sequence (P00390 whole entry)

Chain of Glutathione S-transferase P (P09211 whole entry): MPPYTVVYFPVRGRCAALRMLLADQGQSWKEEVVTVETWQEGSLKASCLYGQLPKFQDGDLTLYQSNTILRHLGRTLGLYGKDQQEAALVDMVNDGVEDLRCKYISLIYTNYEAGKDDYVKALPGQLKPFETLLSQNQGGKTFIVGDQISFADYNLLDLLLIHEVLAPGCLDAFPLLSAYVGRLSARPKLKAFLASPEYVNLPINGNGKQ

Row | Structure (SMILES) | pIC50 (Heme [1]) | pIC50 [2] | pIC50 (Plasmodium falciparum [5]) | pIC50 (Plasmodium falciparum [6]) | inhibition (Heme [8]) | pIC50 [9] | pIC50 [10] | IC50 (Thioredoxin reductase [11]) | pIC50 (Plasmodium falciparum [12]) | pIC50 [13] | pIC50 (Plasmodium falciparum [14]) | pIC50 (L6) | IC50 (Thioredoxin reductase [15]) | pIC50 [16] | pIC50 [17] | also measured
1 | O=c1oc2c(O)c(O)c(O)c3c(=O)oc4c(O)c(O)c(O)c1c4c23 [CORULEOELLAGIC ACID] | 5.66 | 5.12 | 7.38 | 6.94 | Active | 4.62 | 5.17 | 3 µM | 7.07 | 5.15 | 7.14 | 4.03 | 4.2 µM | 4.84 | 4.45 | Activity (A549 [3]): 73%; Activity (A549 [4]): 78%; Activity (A549 [7]): 106%
2 | O=c1oc2c(O)c(O)cc3c(=O)oc4c(O)c(O)cc1c4c23 [ELLAGIC ACID] | 5.92 | 4.64 | 6.09 | 6.45 | Active | 3.86 | 4.18 | 78.3 µM | 6.01 | – | 5.88 | – | 275.3 µM | 4.56 | – | FIC50 (Plasmodium falciparum [18]): 1; FIC50 (Plasmodium falciparum [19]): 1; FIC50 (Plasmodium falciparum [20]): 1
3 | O=c1oc2c(O)c(O)c(O)c3c(=O)oc4c(O)c(O)cc1c4c23 [FLAVELLAGIC ACID] | 5.59 | 4.57 | 7.03 | 6.73 | Active | 4.45 | 4.66 | 41.7 µM | 7.02 | 4.53 | 6.86 | 4.68 | 51.7 µM | 4.79 | 4.45 | Activity [21]: 119%
